Experimental data published in ChEMBL document CHEMBL2062386, “Discovery of LFF571: an investigational agent for Clostridium difficile infection” (J Med Chem, 2012).
≈ marks a conversion by molar mass, not a printed value.

Tests used:
Type in all cases: functional
Enterococcus faecium = experiment: Antibacterial activity against Enterococcus faecium 7130724 by broth microdilution method
Staphylococcus aureus [1] = experiment: Antibacterial activity against Staphylococcus aureus A4.018 by broth microdilution method
[2] = Antibacterial activity against Clostridium difficile ATCC 43255 by broth microdilution method; conditions: Clostridioides difficile
In short: (§1)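 Broth microdilution MICs were run per CLSI M07-A8 (2009). The strain panel included C. difficile ATCC 43255, E. faecalis ATCC 29212 and S. pyogenes ATCC BAA-595.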

Enterococcus faecalis [3] = experiment: Antibacterial activity against Enterococcus faecalis ATCC 29212 by broth microdilution method; in short: as §1
Escherichia coli = experiment: Inhibition of protein synthesis in Escherichia coli S30 extract at 2 uM after 75 mins by luciferase based luminescence assay relative to GE2270A
Streptococcus pyogenes = experiment: Antibacterial activity against Streptococcus pyogenes ATCC BAA-595 by broth microdilution method; in short: as §1
Enterococcus faecalis [4] = experiment: Antibacterial activity against Enterococcus faecalis NB04025 infected in CD1 mouse assessed as mouse survival up to 5 days; conditions: NB04025, 120 h
In short: (§2)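 Female CD1 mice (21–25 g) were infected ip with 1 × 10^8 CFU/mouse, 10–100× the minimal lethal dose. E. faecalis NB04025 was given in 50% rat fecal extract and S. aureus ATCC 49951 in 0.9% NaCl. Compound was given by iv tail-vein bolus at 1 and 5 h post-inoculation, at several dose levels (6 mice/group). ED50 with 95% CI was derived by probit analysis of day-5 survival.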

Staphylococcus aureus [5] = experiment: Antibacterial activity against Staphylococcus aureus ATCC 49951 infected in CD1 mouse assessed as mouse survival up to 5 days; conditions: ATCC 49951, 120 h; in short: as §2

| SMILES | MIC (Enterococcus faecium) [µg/mL] | MIC (Staphylococcus aureus [1]) [µg/mL] | MIC [2] [µg/mL] | MIC (Enterococcus faecalis [3]) [µg/mL] | inhibition at 2 µM (Escherichia coli) [%] | MIC (Streptococcus pyogenes) [µg/mL] | ED50 (Enterococcus faecalis [4]) [mg/kg] | ED50 (Staphylococcus aureus [5]) [mg/kg] |
| --- | --- | --- | --- | --- | --- | --- | --- | --- |
| CNC(=O)C[C@@H]1NC(=O)c2csc(n2)-c2ccc(-c3nc(N(CCCCC(=O)O)C(=O)OC(CCCCC(=O)O)CCC(=O)O)cs3)nc2-c2csc(n2)-c2csc(n2)[C@H]([C@@H](O)c2ccccc2)NC(=O)CNC(=O)c2nc(sc2COC)[C@H](C(C)C)NC(=O)c2nc1sc2C (stereo not given in full) | 32 (≈ 22.4 µM) | 32 (≈ 22.4 µM) | 2 (≈ 1.4 µM) | 16 (≈ 11.2 µM) | 50 | > 32 |  |  |
| CNC(=O)C[C@@H]1NC(=O)c2csc(n2)-c2ccc(-c3nc(N(CCCC(=O)O)C(=O)O[C@H]4CC[C@H](C(=O)O)CC4)cs3)nc2-c2csc(n2)-c2csc(n2)[C@H]([C@@H](O)c2ccccc2)NC(=O)CNC(=O)c2nc(sc2COC)[C@H](C(C)C)NC(=O)c2nc1sc2C | 0.06 (≈ 0.0444 µM) | 0.25 (≈ 0.185 µM) | 0.06 (≈ 0.0444 µM) | < 0.06 | 67 | 1 (≈ 0.739 µM) | 2.2 | 2.6 |
| CNC(=O)C[C@@H]1NC(=O)c2csc(n2)-c2ccc(-c3nc(NC(=O)N4C[C@H](CCC(=O)O)C[C@H](CCC(=O)O)C4)cs3)nc2-c2csc(n2)-c2csc(n2)[C@H]([C@@H](O)c2ccccc2)NC(=O)CNC(=O)c2nc(sc2COC)[C@H](C(C)C)NC(=O)c2nc1sc2C | 4 (≈ 2.96 µM) | 4 (≈ 2.96 µM) | 0.25 (≈ 0.185 µM) | 2 (≈ 1.48 µM) | 30 | 4 (≈ 2.96 µM) |  |  |
| CNC(=O)C[C@@H]1NC(=O)c2csc(n2)-c2ccc(-c3nc(N(CCCCC(=O)O)C(=O)OCCC(CCCCC(=O)O)C(=O)O)cs3)nc2-c2csc(n2)-c2csc(n2)[C@H]([C@@H](O)c2ccccc2)NC(=O)CNC(=O)c2nc(sc2COC)[C@H](C(C)C)NC(=O)c2nc1sc2C (stereo not given in full) | 16 (≈ 11.2 µM) | 16 (≈ 11.2 µM) | 0.5 (≈ 0.35 µM) | 8 (≈ 5.61 µM) | 50 | 32 (≈ 22.4 µM) |  |  |
| CNC(=O)C[C@@H]1NC(=O)c2csc(n2)-c2ccc(-c3nc(N(CCCCC(=O)O)C(=O)[C@H]4CC[C@H]4C(=O)O)cs3)nc2-c2csc(n2)-c2csc(n2)[C@H]([C@@H](O)c2ccccc2)NC(=O)CNC(=O)c2nc(sc2COC)[C@H](C(C)C)NC(=O)c2nc1sc2C | 32 (≈ 24.2 µM) | 32 (≈ 24.2 µM) | 4 (≈ 3.02 µM) | 16 (≈ 12.1 µM) | 30 | > 32 |  |  |
| CNC(=O)C[C@@H]1NC(=O)c2csc(n2)-c2ccc(-c3nc(N(CCOCC(=O)O)C(=O)O[C@H]4CC[C@H](C(=O)O)CC4)cs3)nc2-c2csc(n2)-c2csc(n2)[C@H]([C@@H](O)c2ccccc2)NC(=O)CNC(=O)c2nc(sc2COC)[C@H](C(C)C)NC(=O)c2nc1sc2C | 2 (≈ 1.46 µM) | 4 (≈ 2.92 µM) | 0.125 (≈ 0.0913 µM) | 2 (≈ 1.46 µM) | 67 | 4 (≈ 2.92 µM) |  |  |
| CNC(=O)C[C@@H]1NC(=O)c2csc(n2)-c2ccc(-c3nc(N(CCCCC(=O)O)C(=O)OCC(CCCCC(=O)O)CC(=O)O)cs3)nc2-c2csc(n2)-c2csc(n2)[C@H]([C@@H](O)c2ccccc2)NC(=O)CNC(=O)c2nc(sc2COC)[C@H](C(C)C)NC(=O)c2nc1sc2C (stereo not given in full) | 8 (≈ 5.61 µM) | 8 (≈ 5.61 µM) | 1 (≈ 0.701 µM) | 8 (≈ 5.61 µM) | 50 | 32 (≈ 22.4 µM) |  |  |
| CNC(=O)C[C@@H]1NC(=O)c2csc(n2)-c2ccc(-c3nc(N(CCCCC(=O)O)C(=O)[C@H]4CC[C@@H](C(=O)O)O4)cs3)nc2-c2csc(n2)-c2csc(n2)[C@H]([C@@H](O)c2ccccc2)NC(=O)CNC(=O)c2nc(sc2COC)[C@H](C(C)C)NC(=O)c2nc1sc2C | > 32 | > 32 | > 4 | > 32 | 30 | > 32 |  |  |
